Experimental data taken from ChEMBL document CHEMBL1157825, “1-(2-Ethoxyethyl)-1H-pyrazolo[4,3-d]pyrimidines as potent phosphodiesterase 5 (PDE5) inhibitors” (Bioorg Med Chem Lett, 2010).

Assay: Volume of distribution at steady state in Beagle dog at 0.2 to 0.5 mg/kg, iv
Type: ADME, organism-based, Canis lupus familiaris
Design: dose 0.2-0.5 mg/kg, route intravenous
Conditions: in vivo, read-out: Vdss
Outline: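 Single IV dose of 0.2–0.5 mpk given to 10 kg beagles. Half-life reported in h, clearance in mL/min/kg and Vdss in L/kg.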

Vd [L/kg] | Compound
50.4 | CCOCCn1nc(CC)c2nc(N3CCC(N)CC3)nc(Nc3cc(C)ccn3)c21
11.4 | CCOCCn1nc(CC)c2nc(N3CCN(C)CC3)nc(Nc3cc(C)ccn3)c21
3.8 | CCOCCn1nc(CC)c2nc(N3CCC(C(=O)O)CC3)nc(Nc3cc(C)ccn3)c21
